SMILES strings stand for the structures.

The target of one data set is Cytochrome P450 2D6 (Homo sapiens, UniProt P10635). In words: Inhibition of CYP2D6 (unknown origin). The data set is classed as ADME.
Data set [1] concerns the target T1, Toll-like receptor 7 (Homo sapiens) (UniProt Q9NYK1).
T1 sequence (whole entry): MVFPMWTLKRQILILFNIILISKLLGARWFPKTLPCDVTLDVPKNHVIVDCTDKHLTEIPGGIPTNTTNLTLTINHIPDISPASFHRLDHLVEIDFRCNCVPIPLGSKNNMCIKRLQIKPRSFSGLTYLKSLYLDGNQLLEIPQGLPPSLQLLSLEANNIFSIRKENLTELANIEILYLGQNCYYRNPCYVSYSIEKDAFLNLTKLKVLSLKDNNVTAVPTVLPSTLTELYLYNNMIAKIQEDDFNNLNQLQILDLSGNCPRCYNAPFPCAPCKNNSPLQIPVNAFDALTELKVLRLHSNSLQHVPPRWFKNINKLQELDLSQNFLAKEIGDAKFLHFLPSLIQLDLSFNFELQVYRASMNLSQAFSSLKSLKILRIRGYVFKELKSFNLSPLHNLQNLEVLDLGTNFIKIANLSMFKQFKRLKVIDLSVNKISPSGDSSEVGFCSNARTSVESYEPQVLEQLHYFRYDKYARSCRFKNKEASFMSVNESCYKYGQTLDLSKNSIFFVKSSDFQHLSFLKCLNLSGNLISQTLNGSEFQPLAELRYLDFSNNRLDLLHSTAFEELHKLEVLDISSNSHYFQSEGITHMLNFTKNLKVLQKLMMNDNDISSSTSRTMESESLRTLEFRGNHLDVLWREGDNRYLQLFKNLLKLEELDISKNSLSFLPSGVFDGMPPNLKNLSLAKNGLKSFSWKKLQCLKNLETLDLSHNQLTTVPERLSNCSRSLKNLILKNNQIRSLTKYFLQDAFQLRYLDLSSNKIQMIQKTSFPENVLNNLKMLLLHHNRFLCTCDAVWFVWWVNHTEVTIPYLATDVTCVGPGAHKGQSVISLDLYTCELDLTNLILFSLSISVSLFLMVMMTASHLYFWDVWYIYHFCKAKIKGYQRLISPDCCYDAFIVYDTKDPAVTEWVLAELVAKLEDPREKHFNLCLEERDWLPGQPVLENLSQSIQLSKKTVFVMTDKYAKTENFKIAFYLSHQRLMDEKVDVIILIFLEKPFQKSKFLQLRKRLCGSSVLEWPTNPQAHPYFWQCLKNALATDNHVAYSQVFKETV
In words: Agonist activity at human TLR7 expressed in HEK293 cells assessed as induction of receptor activation incubated for 6 hrs by NF-kappaB-luciferase reporter gene assay. Type of data set: cell-based. The procedure, abridged: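 HEK293 cells transiently transfected overnight with CMV-TLR7 (wild type or dLRR2 mutant) plus NFκB-luc plasmids. Seeded at 1.67 x 10^5 cells/mL onto compound in 4% DMSO (stock), 6 h at 37°C, 5% CO2, luciferase readout. Quadruplicate dose-response. LEC is the concentration giving an effect at least two-fold above assay SD. Values averaged over independent experiments where repeated.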
Background: In a reporter assay the amount or activity of a reporter protein is the signal.

The nature of data set [2]: Metabolic stability in human liver microsomes assessed as drug metabolism after 15 mins at 1 uM. Type of data set: ADME, microsome. The following applies: read-out: Drug metabolism. The procedure, abridged: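 Compound at 1µM incubated with liver microsomes of the stated species. Percent of compound metabolized after 15 min.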
(In general: Liver microsomes are a subcellular fraction often used to study metabolism.)

The target in a further data set is T2, Toll-like receptor 8 (Homo sapiens, UniProt Q9NR97).
T2 sequence (Q9NR97 whole entry): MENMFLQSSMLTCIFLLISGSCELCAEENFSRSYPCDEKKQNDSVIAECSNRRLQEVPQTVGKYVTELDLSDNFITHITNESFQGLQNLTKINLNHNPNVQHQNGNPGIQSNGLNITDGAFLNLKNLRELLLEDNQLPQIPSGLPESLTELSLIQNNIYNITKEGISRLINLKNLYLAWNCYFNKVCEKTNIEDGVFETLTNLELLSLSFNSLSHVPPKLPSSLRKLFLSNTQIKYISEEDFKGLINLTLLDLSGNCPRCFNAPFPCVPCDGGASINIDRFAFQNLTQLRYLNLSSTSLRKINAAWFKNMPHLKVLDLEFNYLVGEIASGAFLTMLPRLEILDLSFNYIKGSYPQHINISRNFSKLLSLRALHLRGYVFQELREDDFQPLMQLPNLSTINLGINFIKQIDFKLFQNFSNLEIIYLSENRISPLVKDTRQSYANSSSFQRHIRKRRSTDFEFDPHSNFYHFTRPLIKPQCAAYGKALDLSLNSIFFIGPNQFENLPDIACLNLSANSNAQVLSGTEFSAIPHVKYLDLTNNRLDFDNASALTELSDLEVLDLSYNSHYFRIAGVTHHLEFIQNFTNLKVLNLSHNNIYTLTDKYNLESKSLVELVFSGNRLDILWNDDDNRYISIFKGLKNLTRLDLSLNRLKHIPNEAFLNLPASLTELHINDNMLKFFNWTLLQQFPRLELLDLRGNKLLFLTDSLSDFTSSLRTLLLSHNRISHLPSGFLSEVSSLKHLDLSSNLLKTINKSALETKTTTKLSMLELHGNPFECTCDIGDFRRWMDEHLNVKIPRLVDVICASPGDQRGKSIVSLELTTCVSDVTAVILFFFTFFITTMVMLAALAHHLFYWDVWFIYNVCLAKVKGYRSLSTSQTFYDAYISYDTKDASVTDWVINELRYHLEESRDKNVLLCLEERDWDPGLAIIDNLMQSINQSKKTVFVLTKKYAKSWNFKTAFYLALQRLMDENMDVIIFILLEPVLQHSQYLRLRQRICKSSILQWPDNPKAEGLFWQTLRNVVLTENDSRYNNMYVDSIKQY
Nature of the data set: Agonist activity at human TLR8 expressed in HEK293 cells assessed as induction of receptor activation incubated for 6 hrs by NF-kappaB-luciferase reporter gene assay. Type of data set: cell-based. The following applies: hek293, 6 h. The procedure, abridged: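 HEK293 cells transiently transfected overnight at 37°C with CMV-TLR8 plasmid (wild type or dLRR2 mutant) plus NFκB-luc reporter, then exposed to compound for 6 h at 37°C, 5% CO₂. Luciferase read-out. Quadruplicate dose-response. LEC is the concentration giving an effect at least two-fold above the assay SD, averaged over two or more independent experiments.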

The next data set concerns the target Cytochrome P450 2C9 (Homo sapiens, UniProt P11712). Nature of the data set: Inhibition of CYP2C9 (unknown origin). The data set is classed as ADME.

Cytochrome P450 2C9, sequence (P11712 whole entry): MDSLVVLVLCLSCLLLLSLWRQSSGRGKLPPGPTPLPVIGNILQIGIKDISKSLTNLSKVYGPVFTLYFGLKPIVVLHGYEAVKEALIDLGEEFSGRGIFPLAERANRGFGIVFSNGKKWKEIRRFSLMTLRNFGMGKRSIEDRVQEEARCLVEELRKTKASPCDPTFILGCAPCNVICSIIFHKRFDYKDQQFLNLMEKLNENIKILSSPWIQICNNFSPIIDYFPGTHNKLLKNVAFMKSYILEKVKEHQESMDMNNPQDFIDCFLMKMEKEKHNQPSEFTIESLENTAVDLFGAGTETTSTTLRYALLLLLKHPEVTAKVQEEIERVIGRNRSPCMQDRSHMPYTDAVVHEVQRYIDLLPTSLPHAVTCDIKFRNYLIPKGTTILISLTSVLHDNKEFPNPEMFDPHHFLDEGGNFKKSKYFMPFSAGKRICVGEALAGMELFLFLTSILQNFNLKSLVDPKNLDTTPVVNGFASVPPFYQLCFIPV
Cytochrome P450 2D6, sequence (P10635 whole entry): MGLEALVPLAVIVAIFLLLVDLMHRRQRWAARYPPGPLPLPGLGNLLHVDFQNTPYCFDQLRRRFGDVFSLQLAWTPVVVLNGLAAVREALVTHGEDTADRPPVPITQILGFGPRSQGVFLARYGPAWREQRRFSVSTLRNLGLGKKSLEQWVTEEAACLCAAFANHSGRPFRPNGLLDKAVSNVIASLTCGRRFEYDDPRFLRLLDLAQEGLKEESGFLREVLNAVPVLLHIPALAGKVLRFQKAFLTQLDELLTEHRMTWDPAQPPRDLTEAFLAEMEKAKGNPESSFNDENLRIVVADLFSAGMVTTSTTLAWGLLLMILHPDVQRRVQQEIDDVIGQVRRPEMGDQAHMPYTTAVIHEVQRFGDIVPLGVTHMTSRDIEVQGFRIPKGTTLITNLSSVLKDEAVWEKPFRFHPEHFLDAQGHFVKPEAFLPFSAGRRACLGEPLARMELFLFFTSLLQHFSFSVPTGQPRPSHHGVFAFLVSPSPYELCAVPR

Broadly, the IC50 is the point on the concentration scale where inhibition reaches its midpoint. As to `CCCCNc1nc(N)nc2cccc(C(=O)N[C@@H](C)c3ccccc3)c12`, the IC50 at Cytochrome P450 2D6 and against Cytochrome P450 2C9 was more than 10 µM in each case. In addition, the MEC in data set [1] was 0.09 µM; at Toll-like receptor 8, more than 25 µM. The metabolised at 0.25 h, 1 µM in data set [2] came out at 31%.
For `CCCCNc1nc(N)nc2ccccc12`, the results for the MEC (in data set [1]; on Toll-like receptor 8) were 0.17 µM and 0.07 µM, respectively. Moreover, the metabolised at 0.25 h, 1 µM in data set [2] amounted to 90%.
For `CCCCNc1nc(N)nc2cccc(C(=O)N(C)Cc3ccccc3)c12`, the IC50 on Cytochrome P450 2D6 is 5.6 µM; at Cytochrome P450 2C9, more than 10 µM. In addition, the MEC was 0.53 µM in data set [1] and more than 25 µM at Toll-like receptor 8. Besides, the metabolised at 0.25 h, 1 µM in data set [2] was found to be 98%.
Taken in the same sequence, the figures for `CCCCNc1nc(N)nc2cccc(OCc3nccc(OC)c3OC)c12` were more than 10 µM, more than 10 µM, 0.03 µM, more than 25 µM and 37%.
For `CCCCNc1nc(N)nc2cccc(C(=O)N[C@H](C)c3ccccc3)c12` the same measures were more than 10 µM, more than 10 µM, 2.29 µM, more than 25 µM and 32%.
Turning to `CCCCNc1nc(N)nc2cccc(OCc3ccc(CO)cc3OC)c12`, the IC50 came out at 4.4 µM on Cytochrome P450 2D6 and 5 µM at Cytochrome P450 2C9. In addition, the MEC in data set [1] is 0.03 µM; on Toll-like receptor 8 it was more than 25 µM. In data set [2], the metabolised at 0.25 h, 1 µM was 43%.
Taken in the same sequence, the figures for `CCCCNc1nc(N)nc2cccc(OCc3ccccc3OC)c12` were more than 10 µM, more than 10 µM, 0.27 µM, more than 25 µM and 48%.
In the case of `CCCCNc1nc(N)nc2cccc(C(=O)NC)c12`, the results for the concentration for half-maximal inhibition (IC50) on Cytochrome P450 2D6 and at Cytochrome P450 2C9 were more than 10 µM and 8 µM, respectively. In addition, the figures for the MEC (in data set [1]; at Toll-like receptor 8) were 0.35 µM and 0.39 µM, respectively. Also, the metabolised at 0.25 h, 1 µM in data set [2] was 23%.
`CCCCNc1nc(N)nc2cccc(OCc3ccccc3)c12`: the IC50 against Cytochrome P450 2D6 is 5.7 µM; on Cytochrome P450 2C9, more than 10 µM. The results for the MEC (in data set [1]; at Toll-like receptor 8) were 0.16 µM and 1.66 µM, respectively. Besides, the metabolised at 0.25 h, 1 µM in data set [2] is 11%.
Taken in the same sequence, the figures for `CCCCNc1nc(N)nc2cccc(C(=O)NC(C)C)c12` were more than 10 µM, more than 10 µM, 2.05 µM, 15.55 µM and 14%.
Taken in the same sequence, the figures for `CCCCNc1nc(N)nc2cccc(OCc3ccccn3)c12` were more than 10 µM, more than 10 µM, 0.49 µM, 18.5 µM and 60%.
As to `CCCCNc1nc(N)nc2cccc(OCc3cccnc3)c12`, the IC50 on Cytochrome P450 2D6 and against Cytochrome P450 2C9 was more than 10 µM throughout. The MEC in data set [1] amounted to 0.03 µM; on Toll-like receptor 8, 0.53 µM. The metabolised at 0.25 h, 1 µM in data set [2] came to 44%.
Regarding `CCCCNc1nc(N)nc2cccc(C(=O)NCc3ccccc3)c12`, the IC50 was 6.6 µM against Cytochrome P450 2D6 and more than 10 µM at Cytochrome P450 2C9. The MEC came out at 0.06 µM in data set [1] and 1.6 µM at Toll-like receptor 8. Further, in data set [2], the metabolised at 0.25 h, 1 µM worked out at 28%.

These data come from ChEMBL document CHEMBL4184225, “Discovery of selective 2,4-diaminoquinazoline toll-like receptor 7 (TLR 7) agonists” (Bioorg Med Chem Lett, 2018).
